The values below come from ChEMBL document CHEMBL1147113, “Miltefosine (hexadecylphosphocholine) inhibits cytochrome c oxidase in Leishmania donovani promastigotes” (Antimicrob Agents Chemother, 2007).

The structures appear in SMILES notation. Calls of active or inactive are those of the source. No cut-off for these calls is given here.

Assay [1] relates to Leishmania donovani. The experiment in a line: Inhibition of Leishmania donovani cytochrome c oxidase.
For assay [2], the system named is Leishmania donovani. The experiment in a line: Growth inhibition of Leishmania donovani MHOM/SD/00/1S-2D promastigotes assessed as inhibition of MTT reduction after 14 hrs. Format: functional, organism-based. The procedure, abridged: (§1)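 Late-exponential promastigotes at 2 × 10⁶ cells/ml in RPMI-10% HIFCS with drug, 14 h at 25°C. Washed at 4°C in Hanks-10 mM glucose, then given 0.5 mg/ml MTT for 2 h. Formazan dissolved in 10% SDS and read at 595 nm. Triplicates, at least two experiments; EC50 by Litchfield-Wilcoxon.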

Assay [3] has as its system Leishmania donovani. The experiment in a line: Growth inhibition of Leishmania donovani MHOM/SD/00/1S-2D promastigotes at 40 uM assessed as inhibition of MTT reduction after 14 hrs. Format: functional, organism-based. In outline: as §1
For assay [4], the system named is Leishmania donovani. The assay can be described thus: Effect on plasma membrane integrity in Leishmania donovani MHOM/SD/00/1S-2D promastigotes assessed as SYTOX green fluorescence at 40 uM after 14 hrs. Type of assay: functional. The procedure, abridged:
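Cells at 2 × 10⁶/ml in RPMI-10% HIFCS given increasing drug concentrations, 14 h at 25°C. Washed twice in Hanks-glucose and stained with 1 μM SYTOX green for 5 min in the dark. Fluorescence read at ex 485/em 520 nm and expressed as % of maximal signal after 0.1% Triton X-100.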

In assay [5] the test system is Leishmania donovani. The experiment in a line: Decrease in intracellular ATP level in Leishmania donovani 3-Luc promastigotes assessed as decrease in luminescence relative to control. Format: functional, organism-based.
Assay [6] deals with Leishmania donovani. The assay can be described thus: Effect on mitochondrial membrane potential in Leishmania donovani MHOM/SD/00/1S-2D promastigotes by measuring the decrease in rhodamine 123 accumulation after 14 hrs. Type of assay: functional, organism-based. In outline: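 After 14 h of drug exposure at 25°C, parasites washed twice at 4°C in Hanks-glucose and loaded with rhodamine 123 (0.3 μg/ml, 5 min, 37°C). Washed again, resuspended at 2 × 10⁶ cells/ml and read by flow cytometry (ex 488/em 525 nm; 20,000 events). Geometric mean fluorescence recorded; 10 mM KCN-poisoned cells served as depolarized control.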

For assay [7], the system named is Leishmania donovani. The experiment in a line: Effect on mitochondrial function in Leishmania donovani MHOM/SD/00/1S-2D promastigotes assessed as decrease in oxygen consumption at 10 uM after 14 hrs relative to control. Format: functional. The arrangement: scale not given: the % may be the effect or the level left. In outline:
(§2)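 Promastigotes incubated 14 h at 25°C with drug in RPMI-10% HIFCS at 2 × 10⁶ cells/ml. They were then washed and resuspended in respiration buffer at 10⁸ cells/ml with 5 mM succinate and 1 mg/ml BSA. Clark-electrode O₂ uptake at 25°C, given as nmol O₂/min/10⁸ cells and as % of untreated.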

Assay [8] concerns Leishmania donovani. The assay can be described thus: Effect on mitochondrial function in Leishmania donovani MHOM/SD/00/1S-2D promastigotes assessed as decrease in oxygen consumption at 20 uM after 14 hrs relative to control. Type of assay: functional. Further details: scale not given: the % may be the effect or the level left. In outline: as §2
The subject of assay [9] is Leishmania donovani. The assay can be described thus: Effect on mitochondrial function in Leishmania donovani MHOM/SD/00/1S-2D promastigotes assessed as decrease in oxygen consumption at 40 uM after 14 hrs relative to control. The arrangement: scale not given: the % may be the effect or the level left. Type of assay: functional. In outline: as §2
Assay [10] concerns Leishmania donovani. The assay can be described thus: Effect on oxygen consumption rate in digitonin-permeabilized Leishmania donovani MHOM/SD/00/1S-2D promastigotes assessed as decrease in state 3 respiration at 25 uM after 14 hrs. Further details: scale not given: the % may be the effect or the level left. Type of assay: functional.
Assay [11] deals with Leishmania donovani. The assay can be described thus: Inhibition of TMPD-ascorbate-dependent oxygen consumption in digitonin-permeabilized Leishmania donovani MHOM/SD/00/1S-2D promastigotes at 25 uM after 14 hrs. Format: functional, organism-based.
Assay [12] concerns Leishmania donovani. The assay can be described thus: Inhibition of Leishmania donovani cytochrome c reductase at 40 uM. The procedure, abridged:
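Same L. donovani mitochondrial fraction (200 μg/ml protein, 0.02% TX-100, 75 mM sodium phosphate pH 7.4), with CcO first blocked by 10 mM KCN and oxidized cytochrome c as acceptor. Reaction started with 5 mM succinate; A550 change monitored. Controls lacked succinate or contained 2 μM antimycin A. HePC tested at 40 μM.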

Assay [13] relates to Leishmania donovani. The experiment in a line: Effect on apoptosis induction in Leishmania donovani MHOM/SD/00/1S-2D promastigotes assessed as accumulation in sub-G1 phase at 20 uM after 24 hrs by propidium iodide staining.

Consider `CCCCCCCCCCCCCCCCOP(=O)([O-])OCC[N+](C)(C)C` [MILTEFOSINE], for which the Activity entry was “Dose-dependent effect” in the assay with Leishmania donovani [1]; 10% with Leishmania donovani [4]; “Dose-dependent effect” in the assay on Leishmania donovani [6]; 95.4% with Leishmania donovani [7]; 75% with Leishmania donovani [8]; 44.4% in the assay with Leishmania donovani [9]. Moreover, the figures for the Activity with Leishmania donovani [10] and in the assay with Leishmania donovani [13] were 40% and 38%, respectively. Also, the EC50 in the assay on Leishmania donovani [2] worked out at 10.2 µM. In addition, the result in the assay with Leishmania donovani [3], in the assay with Leishmania donovani [5] and in the assay on Leishmania donovani [11] was Active. Also, in the assay on Leishmania donovani [12], the inhibition came out at 5%.
